Each block holds one molecule with its values, some of them ahead of it. Calls of active or inactive are those of the source. The calls are words filed in the database; no cut-off is given here.
Assays:
[1] = biological target: T1, Corticotropin-releasing factor receptor 1 (Rattus norvegicus, UniProt P35353); assay: Displacement of [125I]Tyr-ovine-CRF from CRF1 receptor in rat frontal cortex homogenate by gamma counting; assay type: tissue-based
T1 sequence (P35353 whole entry): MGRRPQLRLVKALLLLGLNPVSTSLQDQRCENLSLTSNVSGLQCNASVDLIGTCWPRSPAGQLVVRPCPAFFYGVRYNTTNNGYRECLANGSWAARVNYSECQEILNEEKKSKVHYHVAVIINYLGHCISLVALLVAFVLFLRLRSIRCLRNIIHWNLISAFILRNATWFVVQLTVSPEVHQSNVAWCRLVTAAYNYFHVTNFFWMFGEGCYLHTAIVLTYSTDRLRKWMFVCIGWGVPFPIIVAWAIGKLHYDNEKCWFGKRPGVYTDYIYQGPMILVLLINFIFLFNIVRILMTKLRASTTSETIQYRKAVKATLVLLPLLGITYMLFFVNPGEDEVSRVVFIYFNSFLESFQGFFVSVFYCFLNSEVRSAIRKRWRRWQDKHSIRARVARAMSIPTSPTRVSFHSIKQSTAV
Outline: (§1)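 Washed homogenates of frozen rat frontal cortex (CRF1, 25 μg/well) or porcine choroid plexus (CRF2, 10 μg/well) in 50 mM Hepes pH 7.0, 10 mM MgCl2, 2 mM EGTA, protease inhibitors, 0.005% Triton X-100. Ligand 150 pM 125I-ovine-CRF (CRF1) or 100 pM 125I-sauvagine (CRF2). Incubation 2 h at 21 °C, then filtration and gamma counting. Nonspecific binding: 1 μM CRF1 reference antagonist or 1 μM α-helical CRF(9-41). IC50 from 5- or 10-point curves by nonlinear regression.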

[2] = Oral bioavailability in cynomolgus monkey at 10 mg/kg; assay type: ADME, organism-based, Macaca fascicularis; settings: in vivo
Outline: (§2)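 Cynomolgus monkeys, n = 3 per route. Iv dose 2 mg/kg in PEG:ethanol 90:10 (v/v), 1 mL/kg, sampled from jugular vein. Oral dose 10 mg/kg as suspension in 1% Tween in 0.5% methylcellulose, 3 mL/kg, sampled from femoral vein. Sampling to 24 h; plasma measured by LC/MS/MS.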

[3] = Cmax in Sprague-Dawley rat at 10 mg/kg, po; assay type: ADME, organism-based; parameters: dose 10 mg/kg, route oral; settings: in vivo
Outline: (§3)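 Male Sprague-Dawley rats; iv 2 mg/kg in PEG:ethanol 90:10 (v/v) at 1 mL/kg, or oral 10 mg/kg as 1% Tween 80 in 0.5% methylcellulose suspension at 3 mL/kg; n = 3 per route. Jugular catheter blood taken to 24 h postdose. Plasma was protein-precipitated with acetonitrile and assayed by LC/MS/MS.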

[4] = AUC in Sprague-Dawley rat at 10 mg/kg, po; assay type: ADME, organism-based; parameters: dose 10 mg/kg, route oral; settings: plasma; outline: as §3
Rattus norvegicus [5] = assay: Ex vivo displacement of [125I-Tyro]-sauvagine from CRF1 receptor in Sprague-Dawley rat parietal cortex at 10 mg/kg, po by autoradiography; assay type: functional
Outline: (§4)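 Brains from orally dosed rats taken after the defensive withdrawal test. 20 μm cryostat sections preincubated 1 min, then incubated 20 min at 22–24 °C with 0.15–0.20 nM [125I-Tyro]sauvagine in 50 mM HEPES pH 7.2 buffer. Nonspecific binding from vehicle sections with 1 μM reference CRF1 antagonist. Parietal cortex occupancy read by autoradiography and computed relative to vehicle specific binding.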

[6] = Half life in cynomolgus monkey at 2 mg/kg, iv; assay type: ADME, organism-based, Macaca fascicularis; parameters: dose 2 mg/kg, route intravenous; settings: in vivo; outline: as §2
Rattus norvegicus [7] = assay: Anxiolytic activity in Sprague-Dawley rat assessed as decrease in latency to exit dark chamber at 3 mg/kg, po after 1 hr by defensive withdrawal test; assay type: functional; parameters: scale not given: the % may be the effect or the level left
Outline: (§5)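 Male Sprague-Dawley rats (180–300 g), dosed po 1 h before testing in 0.25% methylcellulose suspension (bead-milled), 2 mL/kg. Blind observer recorded the latency to leave a dark chamber placed in an illuminated open field (all four paws out) over 15 min. ANOVA with Fisher's LSD, p < 0.05.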

[8] = biological target: T2, Corticotropin-releasing factor receptor 1 (Homo sapiens, UniProt P34998); assay: Antagonist activity at CRF1 receptor in human Y79 cells assessed as inhibition of CRF-stimulated cAMP production by HTRF method
T2 sequence (P34998 whole entry): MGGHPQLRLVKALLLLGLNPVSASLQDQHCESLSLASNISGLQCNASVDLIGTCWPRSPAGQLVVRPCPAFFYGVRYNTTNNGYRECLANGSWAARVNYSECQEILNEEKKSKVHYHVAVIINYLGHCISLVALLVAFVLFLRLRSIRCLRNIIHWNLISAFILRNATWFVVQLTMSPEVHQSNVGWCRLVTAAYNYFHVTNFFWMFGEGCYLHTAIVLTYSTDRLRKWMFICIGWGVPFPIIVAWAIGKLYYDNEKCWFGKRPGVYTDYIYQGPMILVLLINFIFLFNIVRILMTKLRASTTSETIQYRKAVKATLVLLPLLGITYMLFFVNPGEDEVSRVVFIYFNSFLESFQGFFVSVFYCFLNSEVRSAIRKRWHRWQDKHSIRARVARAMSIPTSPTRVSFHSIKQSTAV

Rattus norvegicus [9] = assay: Anxiolytic activity in Sprague-Dawley rat assessed as decrease in latency to exit dark chamber at 1 mg/kg, po after 1 hr by defensive withdrawal test; assay type: functional; parameters: scale not given: the % may be the effect or the level left; outline: as §5
Rattus norvegicus [10] = assay: Ex vivo displacement of [125I-Tyro]-sauvagine from CRF1 receptor in Sprague-Dawley rat parietal cortex at 3 mg/kg, po by autoradiography; assay type: functional; outline: as §4
Rattus norvegicus [11] = assay: Plasma concentration in Sprague-Dawley rat at 1 mg/kg, po; assay type: ADME, organism-based; parameters: dose 1 mg/kg, route oral; settings: in vivo
Rattus norvegicus [12] = assay: Anxiolytic activity in po dosed Sprague-Dawley rat assessed as minimal effective dose by defensive withdrawal test; assay type: functional; settings: read-out: MED; outline: as §5
[13] = Half life in Sprague-Dawley rat at 2 mg/kg, iv; assay type: ADME, organism-based; parameters: dose 2 mg/kg, route intravenous; settings: in vivo; outline: as §3
[14] = AUC in cynomolgus monkey at 10 mg/kg, po; assay type: ADME, organism-based, Macaca fascicularis; parameters: dose 10 mg/kg, route oral; settings: plasma; outline: as §2
Sus scrofa = species: Sus scrofa; assay: (§6) Displacement of [125I]sauvagine from CRF2 receptor in pig choroid plexus homogenate by gamma counting; assay type: tissue-based; outline: as §1
[15] = as §6; assay type: tissue-based, Sus scrofa; outline: as §1
[16] = Clearance in Sprague-Dawley rat at 2 mg/kg, iv; assay type: ADME, organism-based; parameters: dose 2 mg/kg, route intravenous; settings: in vivo; outline: as §3
[17] = Cmax in cynomolgus monkey at 10 mg/kg, po; assay type: ADME, organism-based, Macaca fascicularis; parameters: dose 10 mg/kg, route oral; settings: in vivo; outline: as §2
[18] = Octanol-water partition coefficient, log D at pH 7.4; assay type: physicochemical
Rattus norvegicus [19] = assay: Hepatic blood flow in Sprague-Dawley rat at 2 mg/kg, iv; assay type: ADME, organism-based, Liver; parameters: dose 2 mg/kg, route intravenous; settings: in vivo
Rattus norvegicus [20] = assay: Plasma concentration in Sprague-Dawley rat at 3 mg/kg, po; assay type: ADME, organism-based; parameters: dose 3 mg/kg, route oral; settings: in vivo
[21] = Volume of distribution at steady state in Sprague-Dawley rat at 2 mg/kg, iv; assay type: ADME, organism-based; parameters: dose 2 mg/kg, route intravenous; settings: in vivo, read-out: Vdss; outline: as §3
Rattus norvegicus [22] = assay: Free plasma concentration in Sprague-Dawley rat at 1 mg/kg, po; assay type: ADME, organism-based; parameters: dose 1 mg/kg, route oral; settings: in vivo
[23] = Volume of distribution at steady state in cynomolgus monkey at 2 mg/kg, iv; assay type: ADME, organism-based, Macaca fascicularis; parameters: dose 2 mg/kg, route intravenous; settings: in vivo, read-out: Vdss; outline: as §2
[24] = Clearance in cynomolgus monkey at 2 mg/kg, iv; assay type: ADME, organism-based, Macaca fascicularis; parameters: dose 2 mg/kg, route intravenous; settings: in vivo; outline: as §2
[25] = Unbound fraction in rat plasma after 3 hrs by equilibrium dialysis method; assay type: ADME, cell-free
Outline: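 Rat plasma spiked with compound, then equilibrium-dialysed against isotonic phosphate buffer for 3 h at 37 °C. Compound in the plasma and buffer samples was quantified by LC/MS/MS after acetonitrile protein precipitation with internal standard. Unbound fraction was taken as the buffer-to-plasma concentration ratio.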

Rattus norvegicus [26] = assay: Free plasma concentration in Sprague-Dawley rat at 10 mg/kg, po; assay type: ADME, organism-based; parameters: dose 10 mg/kg, route oral; settings: in vivo
[27] = Oral bioavailability in Sprague-Dawley rat at 10 mg/kg; assay type: ADME, organism-based; settings: in vivo; outline: as §3
Rattus norvegicus [28] = assay: Ex vivo displacement of [125I-Tyro]-sauvagine from CRF1 receptor in Sprague-Dawley rat parietal cortex at 1 mg/kg, po by autoradiography; assay type: functional; outline: as §4
Rattus norvegicus [29] = assay: Anxiolytic activity in Sprague-Dawley rat assessed as decrease in latency to exit dark chamber at 10 mg/kg, po after 1 hr by defensive withdrawal test; assay type: functional; parameters: scale not given: the % may be the effect or the level left; outline: as §5
Rattus norvegicus [30] = assay: Free plasma concentration in Sprague-Dawley rat at 3 mg/kg, po; assay type: ADME, organism-based; parameters: dose 3 mg/kg, route oral; settings: in vivo
Rattus norvegicus [31] = assay: Plasma concentration in Sprague-Dawley rat at 10 mg/kg, po; assay type: ADME, organism-based; parameters: dose 10 mg/kg, route oral; settings: in vivo

SMILES: CCC(CC)Cn1cc(Cl)nc(Nc2c(C)cc(C)cc2C)c1=O
- IC50 [1]: 39 nM

SMILES: COCC(COC)n1cc(Cl)nc(Nc2cc(C)c(OC)cc2C)c1=O
- IC50 [1]: 2.1 nM

SMILES: CCCC(CCC)n1cc(Cl)nc(Nc2cc(C)c(OC)cc2C)c1=O
- IC50 [1]: 0.62 nM

SMILES: CC[C@H](COC)n1cc(Cl)nc(Nc2c(C)cc(C)cc2C)c1=O
- IC50 [1]: 1.4 nM

SMILES: CCC(CC)n1cc(Cl)nc(Nc2cc(C)c(OC)cc2C)c1=O
- IC50 [1]: 0.8 nM

SMILES: Cc1cc(C)c(Nc2nc(Cl)cn([C@@H](CO)C3CC3)c2=O)c(C)c1
- IC50 [1]: 35 nM

The next lines start with results.

- IC50 [1]: 3.8 nM
SMILES: COc1ccc(Nc2nc(C)cn([C@H](C)C3CC3)c2=O)c(C(F)(F)F)n1

- IC50 [1]: 0.62 nM
SMILES: COc1cc(Cl)c2c(c1)CCN2c1nc(Cl)cn([C@H](C)C2CC2)c1=O

- IC50 [1]: 180 nM
SMILES: CC[C@H](C1CC1)n1cc(Cl)nc(Nc2ccc(Cl)cc2)c1=O

- bioavailability [2]: 2%
- Cmax [3]: 52 nM
- AUC [4]: 0.36 µM·h
- half-life [6]: 9.3 h
- IC50 [8]: 1.9 nM
- concentration (Rattus norvegicus [11]): 4.9 nM
- half-life [13]: 18 h
- AUC [14]: 0.41 µM·h
- Activity (Sus scrofa): inactive
- IC50 [15]: > 10000 nM
- clearance [16]: 170 mL/min/kg
- Cmax [17]: 32 nM
- logD [18]: 4.35
- QH (Rattus norvegicus [19]): 55 mL/min/kg
- concentration (Rattus norvegicus [20]): 14 nM
- Vd [21]: 97 L/kg
- Cp(f) (Rattus norvegicus [22]): 0.1 nM
- Vd [23]: 7.7 L/kg
- clearance [24]: 21 mL/min/kg
- fraction unbound at 3 h [25]: 0.021
- Cp(f) (Rattus norvegicus [26]): 1.6 nM
- IC50 [1]: 0.26 nM
- bioavailability [27]: 14%
- Cp(f) (Rattus norvegicus [30]): 0.29 nM
- concentration (Rattus norvegicus [31]): 76 nM
SMILES: COC[C@@H](C1CC1)n1cc(Cl)nc(Nc2cc(C)c(OC)cc2C)c1=O
- Activity (Rattus norvegicus [5]): 94%
- Activity (Rattus norvegicus [7]): 60%
- Activity (Rattus norvegicus [9]): <5%
- Activity (Rattus norvegicus [10]): 72%
- minimal effective dose (Rattus norvegicus [12]): 3 mg/kg
- Activity (Rattus norvegicus [28]): 37%
- Activity (Rattus norvegicus [29]): 65%

- IC50 [1]: 1.5 nM
SMILES: CCOc1cc(C)c(Nc2nc(Cl)cn([C@@H](COC)C3CC3)c2=O)cc1C

- IC50 [1]: 150 nM
SMILES: COc1ccc(Nc2nccn([C@H](C)C3CC3)c2=O)c(C(F)(F)F)n1

— ChEMBL document CHEMBL1158468, “Synthesis, structure-activity relationships, and in vivo evaluation of N3-phenylpyrazinones as novel corticotropin-releasing factor-1 (CRF1) receptor antagonists” (J Med Chem, 2009)
